Results published in ChEMBL document CHEMBL4428062, “Human Toll-like Receptor (TLR) 8-Specific Agonistic Activity in Substituted Pyrimidine-2,4-diamines” (J Med Chem, 2016).
The source made the active and inactive calls. The calls are words filed in the database; no cut-off is given here.

Legend:
[1] = molecular target: T1, Toll-like receptor 7 (Homo sapiens) (UniProt Q9NYK1); experiment: Agonist activity at human TLR7 expressed in HEK293 cells assessed as induction of NF-kappaB activity by secreted alkaline phosphatase reporter gene assay; assay type: cell-based
T1 sequence (whole entry): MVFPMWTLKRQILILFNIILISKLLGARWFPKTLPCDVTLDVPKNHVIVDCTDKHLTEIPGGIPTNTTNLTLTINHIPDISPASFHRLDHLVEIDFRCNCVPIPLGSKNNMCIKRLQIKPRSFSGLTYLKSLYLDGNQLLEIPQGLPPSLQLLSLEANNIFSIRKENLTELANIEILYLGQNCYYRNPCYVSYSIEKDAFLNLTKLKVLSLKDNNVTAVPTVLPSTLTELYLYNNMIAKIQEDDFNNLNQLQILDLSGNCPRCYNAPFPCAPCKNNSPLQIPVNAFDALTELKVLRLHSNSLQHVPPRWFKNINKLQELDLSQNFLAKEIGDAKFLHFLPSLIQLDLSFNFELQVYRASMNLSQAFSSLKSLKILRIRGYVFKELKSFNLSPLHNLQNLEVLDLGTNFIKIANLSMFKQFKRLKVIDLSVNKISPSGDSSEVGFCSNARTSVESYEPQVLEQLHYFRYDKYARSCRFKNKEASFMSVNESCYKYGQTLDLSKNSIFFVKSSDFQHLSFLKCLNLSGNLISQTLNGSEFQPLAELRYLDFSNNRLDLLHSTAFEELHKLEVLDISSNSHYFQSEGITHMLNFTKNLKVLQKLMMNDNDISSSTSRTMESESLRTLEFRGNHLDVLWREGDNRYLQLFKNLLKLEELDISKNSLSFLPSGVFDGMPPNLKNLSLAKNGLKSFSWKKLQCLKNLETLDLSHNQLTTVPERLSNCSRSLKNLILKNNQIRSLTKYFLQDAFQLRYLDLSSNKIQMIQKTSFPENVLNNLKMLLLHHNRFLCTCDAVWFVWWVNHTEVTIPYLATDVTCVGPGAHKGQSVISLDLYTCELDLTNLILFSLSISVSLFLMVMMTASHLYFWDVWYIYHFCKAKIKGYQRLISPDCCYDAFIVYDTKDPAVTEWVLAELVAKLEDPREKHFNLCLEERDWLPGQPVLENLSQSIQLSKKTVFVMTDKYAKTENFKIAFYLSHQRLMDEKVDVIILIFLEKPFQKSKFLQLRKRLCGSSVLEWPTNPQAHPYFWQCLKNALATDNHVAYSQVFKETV
Method in brief: (§1)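 HEK293 reporter lines stably co-transfected with the respective human TLR and an NF-κB/AP-1-driven secreted alkaline phosphatase gene, kept in selection medium. About 10^5 cells/ml were incubated with graded concentrations of stimuli. Supernatant sAP was read spectrophotometrically at 620 nm using a chromogenic substrate in detection medium. EC50 was taken as the arithmetic mean of quadruplicate samples.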

[2] = molecular target: Toll-like receptor 2 (Homo sapiens) (UniProt O60603); experiment: Agonist activity at human TLR2 expressed in HEK293 cells assessed as induction of NF-kappaB activity by secreted alkaline phosphatase reporter gene assay; assay type: cell-based; method in brief: as §1
[3] = molecular target: T2, Toll-like receptor 8 (Homo sapiens) (UniProt Q9NR97); experiment: Agonist activity at TLR8 in human PBMC assessed as induction of IL-8 levels after 16 hrs by immunoassay
T2 sequence (whole entry): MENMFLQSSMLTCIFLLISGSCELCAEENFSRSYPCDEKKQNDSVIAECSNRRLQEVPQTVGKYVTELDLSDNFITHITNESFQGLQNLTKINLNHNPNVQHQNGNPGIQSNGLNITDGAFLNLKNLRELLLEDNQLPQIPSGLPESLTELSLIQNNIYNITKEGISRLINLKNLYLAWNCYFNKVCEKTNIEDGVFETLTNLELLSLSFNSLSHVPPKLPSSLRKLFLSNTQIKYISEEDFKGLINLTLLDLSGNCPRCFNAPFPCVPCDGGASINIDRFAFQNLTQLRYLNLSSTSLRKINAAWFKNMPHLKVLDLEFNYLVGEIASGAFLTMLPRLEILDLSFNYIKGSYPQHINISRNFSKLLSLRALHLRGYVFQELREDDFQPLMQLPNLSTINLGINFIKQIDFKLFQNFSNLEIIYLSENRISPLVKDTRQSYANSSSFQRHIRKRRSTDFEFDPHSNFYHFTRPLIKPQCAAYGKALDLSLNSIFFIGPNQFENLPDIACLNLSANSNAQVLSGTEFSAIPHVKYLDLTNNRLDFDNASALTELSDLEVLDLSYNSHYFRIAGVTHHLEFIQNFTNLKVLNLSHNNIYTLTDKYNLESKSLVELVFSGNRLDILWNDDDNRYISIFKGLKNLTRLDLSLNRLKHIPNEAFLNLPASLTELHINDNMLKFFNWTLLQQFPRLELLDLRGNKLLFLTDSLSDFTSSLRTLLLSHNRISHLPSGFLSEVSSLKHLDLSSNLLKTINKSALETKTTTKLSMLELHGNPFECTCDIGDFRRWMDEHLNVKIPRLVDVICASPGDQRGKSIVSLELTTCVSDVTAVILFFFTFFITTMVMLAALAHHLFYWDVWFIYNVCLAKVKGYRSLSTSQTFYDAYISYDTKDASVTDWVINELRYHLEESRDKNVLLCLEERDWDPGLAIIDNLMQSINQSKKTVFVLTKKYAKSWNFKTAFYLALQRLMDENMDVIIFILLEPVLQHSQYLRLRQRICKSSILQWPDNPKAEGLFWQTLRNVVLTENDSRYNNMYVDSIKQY
Method in brief: (§2)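 Freshly isolated human PBMC from venipuncture blood (informed consent), 10^5 cells/well, stimulated 16 h with graded concentrations of compound. Supernatants collected by centrifugation and cytokines quantified in duplicate with a multiplexed cytokine/chemokine magnetic bead array.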

[4] = molecular target: T3, Toll-like receptor 8 (Homo sapiens, UniProt Q9NR97); experiment: Agonist activity at human TLR8 expressed in HEK293 cells assessed as induction of NF-kappaB activity by secreted alkaline phosphatase reporter gene assay; assay type: cell-based; method in brief: as §1
T3 sequence (Q9NR97 whole entry): T2 sequence (whole entry)

[5] = molecular target: Toll-like receptor 3 (Homo sapiens) (UniProt O15455); experiment: Agonist activity at human TLR3 expressed in HEK293 cells assessed as induction of NF-kappaB activity by secreted alkaline phosphatase reporter gene assay; assay type: cell-based; method in brief: as §1
[6] = molecular target: T2, Toll-like receptor 8 (Homo sapiens); experiment: Agonist activity at TLR8 in human monocytes assessed as upregulation of CD80 after 16 hrs by flow cytometry; assay type: cell-based
Method in brief: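 Heparin-anticoagulated healthy-donor whole blood added to serial compound dilutions, 37 °C for 16 h, DMSO negative control. Stained with CD14-FITC, CD40-APC, CD80-PE-Cy7 and CD86-V450 (2.5 µg each, 4 °C, dark, 60 min). Erythrocytes lysed, leukocytes fixed, washed, then flow cytometry on 200,000 gated events. Monocytes gated as CD14+, CD80 read as MFI, means of duplicates.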

[7] = molecular target: T2, Toll-like receptor 8 (Homo sapiens); experiment: Agonist activity at TLR8 in human PBMC assessed as induction of IL-1beta levels after 16 hrs by immunoassay; method in brief: as §2
[8] = molecular target: T2, Toll-like receptor 8 (Homo sapiens); experiment: Agonist activity at TLR8 in human PBMC assessed as increase in TNF-alpha production after 16 hrs by immunoassay; method in brief: as §2
[9] = molecular target: T2, Toll-like receptor 8 (Homo sapiens); experiment: Agonist activity at TLR8 in human PBMC assessed as induction of IL-6 levels after 16 hrs by immunoassay; method in brief: as §2

Toll-like receptor 2 (Homo sapiens), sequence (O60603 whole entry): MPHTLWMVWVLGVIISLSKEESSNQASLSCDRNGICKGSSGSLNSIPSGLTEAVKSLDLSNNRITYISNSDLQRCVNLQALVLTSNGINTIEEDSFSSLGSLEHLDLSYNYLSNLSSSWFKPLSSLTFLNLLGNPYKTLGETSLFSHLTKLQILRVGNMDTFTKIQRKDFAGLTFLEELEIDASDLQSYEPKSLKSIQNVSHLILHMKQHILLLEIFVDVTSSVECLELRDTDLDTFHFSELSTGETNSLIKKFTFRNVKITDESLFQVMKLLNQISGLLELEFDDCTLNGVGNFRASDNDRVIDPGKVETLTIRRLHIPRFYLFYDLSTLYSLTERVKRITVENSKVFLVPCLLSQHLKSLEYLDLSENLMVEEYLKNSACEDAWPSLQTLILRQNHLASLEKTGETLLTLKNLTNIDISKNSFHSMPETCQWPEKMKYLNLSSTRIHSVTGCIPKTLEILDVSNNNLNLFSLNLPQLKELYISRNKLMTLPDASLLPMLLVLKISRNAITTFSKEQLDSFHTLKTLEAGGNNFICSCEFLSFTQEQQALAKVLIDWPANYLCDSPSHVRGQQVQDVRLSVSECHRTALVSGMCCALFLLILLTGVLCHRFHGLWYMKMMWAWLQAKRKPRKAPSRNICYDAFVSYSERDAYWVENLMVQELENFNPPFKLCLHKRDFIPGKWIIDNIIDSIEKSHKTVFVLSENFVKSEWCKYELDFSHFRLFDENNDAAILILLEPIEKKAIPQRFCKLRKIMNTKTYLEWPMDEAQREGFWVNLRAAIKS
Toll-like receptor 3 (Homo sapiens), sequence (O15455 whole entry): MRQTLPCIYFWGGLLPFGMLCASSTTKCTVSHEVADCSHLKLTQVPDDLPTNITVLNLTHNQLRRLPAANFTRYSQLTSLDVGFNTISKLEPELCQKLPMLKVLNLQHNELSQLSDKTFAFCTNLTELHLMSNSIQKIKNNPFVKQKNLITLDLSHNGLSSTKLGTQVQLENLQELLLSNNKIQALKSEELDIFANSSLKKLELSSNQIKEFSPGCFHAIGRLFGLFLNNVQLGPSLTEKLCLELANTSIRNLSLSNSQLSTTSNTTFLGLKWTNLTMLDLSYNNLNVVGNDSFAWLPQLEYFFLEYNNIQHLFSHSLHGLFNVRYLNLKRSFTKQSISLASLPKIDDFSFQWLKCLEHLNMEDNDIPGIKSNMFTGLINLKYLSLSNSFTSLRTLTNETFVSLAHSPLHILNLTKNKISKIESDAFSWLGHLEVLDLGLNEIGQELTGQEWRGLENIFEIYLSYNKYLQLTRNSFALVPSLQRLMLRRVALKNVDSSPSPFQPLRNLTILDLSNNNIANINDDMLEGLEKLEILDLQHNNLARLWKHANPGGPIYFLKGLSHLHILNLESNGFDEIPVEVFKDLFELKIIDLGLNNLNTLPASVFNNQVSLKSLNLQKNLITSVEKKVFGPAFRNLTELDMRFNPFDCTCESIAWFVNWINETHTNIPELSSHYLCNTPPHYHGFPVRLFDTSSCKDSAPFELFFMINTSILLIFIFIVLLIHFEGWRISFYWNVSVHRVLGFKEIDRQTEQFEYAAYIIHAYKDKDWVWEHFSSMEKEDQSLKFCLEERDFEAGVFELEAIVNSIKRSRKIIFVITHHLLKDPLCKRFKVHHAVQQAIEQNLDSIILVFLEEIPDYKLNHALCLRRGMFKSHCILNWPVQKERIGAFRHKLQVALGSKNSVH

With `CCCCNc1nc(N)nc(C)c1I` the Activity [1] was “inactive”, the Activity [2] was “inactive” and the Activity [3] was “Active”. For the same molecule, the EC50 [4] was 1640 nM, the Activity [5] was “inactive” and the Activity [6] was 5 µM. For the same molecule, the Activity [7] was “Active”, the Activity [8] was “Active” and the Activity [9] was “Active”.

`CCCCCn1c(N)nc2c(C)cccc21` was tested, and the Activity [1] was “inactive”, the Activity [2] was “inactive” and the Activity [3] was “Active”. For the same molecule, the EC50 [4] was 1800 nM, the Activity [5] was “inactive” and the Activity [6] was 14 µM. For the same molecule, the Activity [7] was “Active”, the Activity [8] was “Active” and the Activity [9] was “Active”.

For `CCCCNc1nc(N)nc(C)c1CCCCN`, the Activity [1] was “inactive”, the Activity [2] was “inactive” and the Activity [3] was “inactive”. The EC50 [4] was 300 nM, the Activity [5] was “inactive” and the Activity [6] was 1.5 µM. For the same molecule, the Activity [7] was “inactive” and the Activity [9] was “inactive”.

In the case of `CCCCNc1nc(N)nc(-c2ccccc2)c1CCCCN`, the Activity [1] is reported as “inactive”, the Activity [2] is reported as “inactive” and the Activity [3] is reported as “inactive”. For the same molecule, the Activity [5] was “inactive”, the Activity [7] was “inactive” and the Activity [8] was “inactive”. The Activity [9] was “inactive”.

In the case of `CCCCNc1cc(-c2ccccc2)nc(N)n1`, the Activity [1] is reported as “inactive”, the Activity [2] is reported as “inactive” and the Activity [3] is reported as “inactive”. For the same molecule, the EC50 [4] was 6700 nM, the Activity [5] was “inactive” and the Activity [7] was “inactive”. The Activity [8] was “inactive” and the Activity [9] was “inactive”.
